Data as given in ChEMBL document CHEMBL3217651, “A furoxan-amodiaquine hybrid as a potential therapeutic for three parasitic diseases()” (Medchemcomm, 2012).
The source made the active and inactive calls. No cut-off for these calls is given here.

Tests used:
[1] = test system: Plasmodium falciparum; assay: Antimalarial activity against chloroquine-sensitive Plasmodium falciparum 3D7 infected in human erythrocytes after 96 hrs by luciferase based delayed death assay; type: functional, organism-based; details: 3D7, 96 h
Summary of the method: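 Delayed-death format of the 3D7 erythrocyte proliferation assay: parasites incubated 96 hours with compound so that activity against progeny is detected, with luciferase as the viability reporter; IC50 taken from this read-out.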

[2] = test system: Plasmodium falciparum; assay: Antimalarial activity against chloroquine-sensitive Plasmodium falciparum 3D7 infected in human erythrocytes after 72 hrs by SYBR Green I staining; details: 3D7, 72 h
[3] = test system: Schistosoma mansoni; assay: Antischistosomiasis activity against Schistosoma mansoni at 5 nM to 50 uM by thioredoxin glutathione reductase biochemical assay; type: functional
Summary of the method: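 S. mansoni TGR (20 nM) preincubated 10 min at room temperature with 100 μM NADPH and compound (50 μM to 5 nM, eight levels) in 0.1 M potassium phosphate pH 7.4, 10 mM EDTA. Then 3 mM DTNB was added and A412 followed over the first 3 min. Residual activity was expressed relative to DMSO controls, in triplicate, and IC50 derived.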

[4] = test system: Schistosoma mansoni; assay: Antischistosomiasis activity against Schistosoma mansoni assessed as worm mobility and survival at 50 uM after 24 hrs by stereomicroscopic analysis; type: functional, organism-based
Summary of the method: (§1)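 Adult worms perfused with RPMI 1640 from female Swiss-Webster mice 7 weeks after cercarial infection. They were washed and held at 15–20 per well in cRPMI (25 mM HEPES, penicillin/streptomycin, 10% FBS) overnight at 37 °C, 5% CO2. Compound from 10 mM DMSO stock was tested at 50, 10, 5 and 1 μM against DMSO-only wells. Media plus compound were renewed every 48 h; motility and survival scored by stereomicroscope, 10 s per worm.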

[5] = test system: Schistosoma mansoni; assay: Antischistosomiasis activity against Schistosoma mansoni assessed as worm mobility and survival at 10 uM by stereomicroscopic analysis; type: functional, organism-based; summary of the method: as §1
[6] = test system: Ancylostoma ceylanicum; assay: Nematicidal activity against Ancylostoma ceylanicum assessed as live/dead worms at 100 uM up to 120 hrs by adult worm killing assay; type: functional, organism-based
Summary of the method: (§2)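 Adult A. ceylanicum taken from small intestine of infected Syrian hamsters, cultured in RPMI 1640 with 50% FCS, penicillin/streptomycin, Fungizone. Ten worms per well, 2 wells per treatment, with 100 μM compound; DMSO and 100 μM albendazole controls. Wells scored by light microscopy every 24 h for percent live/dead, death meaning complete loss of motility, across 120 h.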

[7] = test system: Ancylostoma ceylanicum; assay: Nematicidal activity against Ancylostoma ceylanicum assessed as live/dead worms at 100 uM after 72 hrs by adult worm killing assay; type: functional, organism-based; summary of the method: as §2
[8] = test system: Plasmodium falciparum; assay: Ratio of IC50 for chloroquine-sensitive Plasmodium falciparum 3D7 by luciferase based delayed death assay to IC50 for chloroquine-sensitive Plasmodium falciparum 3D7 by SYBR Green I staining; type: functional
Summary of the method: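 P. falciparum 3D7 in human erythrocytes (0.3% parasitemia, 2.5% hematocrit final), seven fivefold dilutions from 5.7 or 29 μM. Standard format: 72 h at 37 °C, 5% CO2, then saponin/Triton lysis with SYBR Green I overnight in the dark, fluorescence 485/535 nm. Delayed-death format: 96 h, luciferase viability read-out. The line is the ratio of the delayed-death IC50 to the SYBR IC50.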

CC(C)(C)NCc1cc(Br)cc(Nc2ccnc3cc(Cl)ccc23)c1
IC50 [1]: 65 nM | IC50 [2]: 7 nM

CC(C)(C)N(Cc1cc(Nc2ccnc3cc(Cl)ccc23)cc(-c2no[n+]([O-])c2C#N)c1)N=O
IC50 [1]: > 15000 nM | IC50 [2]: 113 nM

C[C@@H]1CC[C@H]2[C@@H](C)C(=O)O[C@@H]3O[C@@]4(C)CC[C@@H]1[C@]32OO4 [ARTEMISININ]
IC50 [1]: 12 nM | IC50 [2]: 11 nM

CC(C)(C)NCc1cc(Nc2ccnc3cc(Cl)ccc23)cc(-c2no[n+]([O-])c2C#N)c1
IC50 [1]: 630 nM | Activity [3]: Active | Activity [4]: Active | Activity [5]: inactive | Activity [6]: Active | Activity [7]: Active | IC50 [2]: 40 nM

N#Cc1c(-c2ccccc2)no[n+]1[O-] [FUROXAN]
Activity [3]: Active | Activity [5]: Active

CCN(CC)Cc1cc(Nc2ccnc3cc(Cl)ccc23)ccc1O
IC50 [1]: > 10000 nM | IC50 [2]: 15 nM

CC(C)(C)N(Cc1cc(Nc2ccnc3cc(Cl)ccc23)cc(-c2no[n+]([O-])c2/C=N/O)c1)N=O
IC50 [1]: 1070 nM | Ratio IC50 [8]: 50 | IC50 [2]: 24 nM
